Experimental data published in ChEMBL document CHEMBL1158589, “Benzimidazole and imidazole inhibitors of histone deacetylases: Synthesis and biological activity” (Bioorg Med Chem Lett, 2010).

Experiments:
[1] = molecular target: T1, Protein deacetylase HDAC6 (Homo sapiens, UniProt Q9UBN7); test: Inhibition of human recombinant HDAC6
T1 sequence (Q9UBN7 whole entry): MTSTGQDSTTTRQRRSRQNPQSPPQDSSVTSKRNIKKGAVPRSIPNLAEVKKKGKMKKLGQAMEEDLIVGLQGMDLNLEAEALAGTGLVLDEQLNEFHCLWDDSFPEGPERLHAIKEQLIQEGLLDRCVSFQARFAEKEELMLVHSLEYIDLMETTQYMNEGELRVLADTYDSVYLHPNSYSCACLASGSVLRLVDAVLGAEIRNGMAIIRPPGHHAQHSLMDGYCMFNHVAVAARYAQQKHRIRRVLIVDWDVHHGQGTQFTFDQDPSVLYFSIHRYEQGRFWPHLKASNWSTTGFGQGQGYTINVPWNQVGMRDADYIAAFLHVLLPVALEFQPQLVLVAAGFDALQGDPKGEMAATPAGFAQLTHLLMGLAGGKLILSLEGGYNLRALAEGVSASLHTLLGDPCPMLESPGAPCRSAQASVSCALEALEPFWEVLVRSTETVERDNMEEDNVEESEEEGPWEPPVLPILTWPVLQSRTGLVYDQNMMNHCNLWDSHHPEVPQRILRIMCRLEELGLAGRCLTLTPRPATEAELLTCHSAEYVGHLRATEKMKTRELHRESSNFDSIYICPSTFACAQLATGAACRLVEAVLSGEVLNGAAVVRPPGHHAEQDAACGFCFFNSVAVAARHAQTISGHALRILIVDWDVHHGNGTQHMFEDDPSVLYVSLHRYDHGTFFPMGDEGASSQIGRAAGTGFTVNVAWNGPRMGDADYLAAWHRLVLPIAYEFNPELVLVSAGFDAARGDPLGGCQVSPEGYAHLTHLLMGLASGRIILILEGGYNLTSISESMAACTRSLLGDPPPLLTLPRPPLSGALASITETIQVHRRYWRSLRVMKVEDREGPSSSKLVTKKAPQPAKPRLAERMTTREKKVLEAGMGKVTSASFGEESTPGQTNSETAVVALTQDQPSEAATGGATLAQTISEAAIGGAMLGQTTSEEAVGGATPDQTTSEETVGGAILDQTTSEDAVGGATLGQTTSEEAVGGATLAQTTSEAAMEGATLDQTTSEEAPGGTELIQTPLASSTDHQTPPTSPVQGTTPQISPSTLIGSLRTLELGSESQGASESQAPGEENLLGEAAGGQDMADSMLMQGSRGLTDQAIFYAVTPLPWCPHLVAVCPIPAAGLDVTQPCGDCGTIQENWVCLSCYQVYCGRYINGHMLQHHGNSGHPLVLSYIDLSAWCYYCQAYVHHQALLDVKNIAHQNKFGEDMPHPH
In short: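 Purified recombinant human HDAC-2 or HDAC-6 at known enzyme concentration with tBOC(Ac)-Lys-AMC as substrate. IC50 is the mean of at least three experiments.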

Histone deacetylase 8 = molecular target: T2, Histone deacetylase 8 (Homo sapiens, UniProt Q9BY41); test: Inhibition of human recombinant HDAC8
T2 sequence (Q9BY41 whole entry): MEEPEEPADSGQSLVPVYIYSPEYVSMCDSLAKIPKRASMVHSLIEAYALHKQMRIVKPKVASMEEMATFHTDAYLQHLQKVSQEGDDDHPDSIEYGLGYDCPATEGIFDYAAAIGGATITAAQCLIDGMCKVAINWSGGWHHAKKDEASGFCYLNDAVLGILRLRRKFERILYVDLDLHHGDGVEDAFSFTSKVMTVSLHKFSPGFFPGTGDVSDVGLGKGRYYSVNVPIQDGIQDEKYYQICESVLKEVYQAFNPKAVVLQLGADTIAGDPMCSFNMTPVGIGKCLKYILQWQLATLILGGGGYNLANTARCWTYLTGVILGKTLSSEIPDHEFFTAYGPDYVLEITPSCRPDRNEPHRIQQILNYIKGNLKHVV

A549 = test: Cytotoxicity against human A549 cells assessed as NADH level after 72 hrs by MTS cells; assay type: functional, cell-based; settings: A549, 72 h
In short: (§1)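 Human A549 lung, HL60 leukemia and PC3 prostate cancer lines incubated with compound for 72 h. Viability read by MTS colorimetric assay from remaining NADH; EC50 calculated; mean of at least two experiments.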

HL-60 = test: Cytotoxicity against human HL60 cells assessed as NADH level after 72 hrs by MTS cells; assay type: functional, cell-based; settings: HL-60, 72 h; in short: as §1
PC-3 = test: Cytotoxicity against human PC3 cells assessed as NADH level after 72 hrs by MTS cells; assay type: functional, cell-based; settings: PC-3, 72 h; in short: as §1

| SMILES | IC50 [1] | IC50 (Histone deacetylase 8) | EC50 (A549) | EC50 (HL-60) | EC50 (PC-3) |
| --- | --- | --- | --- | --- | --- |
| CN1CCCC(n2c(-c3cccc(/C=C/C(=O)NO)c3)nc3ccccc32)C1 (racemic) | 79 nM | 160 nM | 500 nM | 80 nM | 100 nM |
| CCN1CCC[C@H](n2c(-c3cccc(/C=C/C(=O)NO)c3)nc3ccccc32)C1 | 79 nM | 160 nM | 600 nM | 80 nM | 200 nM |
| Cc1nc(-c2cccc(/C=C/C(=O)NO)c2)n(CCN2CCOCC2)c1-c1ccccc1 | 120 nM | 79 nM | 4000 nM | 300 nM | 1000 nM |
| Cc1c(-c2ccccc2)nc(-c2cccc(/C=C/C(=O)NO)c2)n1[C@@H]1CCCN(C)C1 | 63 nM | 50 nM | 600 nM | 40 nM | 100 nM |
| O=C(/C=C/c1cccc(-c2nc3ccccc3[nH]2)c1)NO | 100 nM | 63 nM | 25000 nM | 3100 nM | 10000 nM |
| Cc1nc(-c2cccc(/C=C/C(=O)NO)c2)n([C@@H]2CCCN(C)C2)c1-c1ccccc1 | 79 nM | 100 nM | 400 nM | 30 nM | 100 nM |
| CCN1CCC[C@@H](n2c(C)nc(C)c2-c2cccc(/C=C/C(=O)NO)c2)C1 | 400 nM |  |  |  |  |
| CCN1CCC[C@@H](n2c(Cc3ccccc3)nc(C)c2-c2cccc(/C=C/C(=O)NO)c2)C1 | 500 nM | 100 nM |  |  |  |
| O=C(/C=C/c1cccc(-c2nc3ccccc3n2CCc2ccccc2)c1)NO | 31 nM | 25 nM | 2500 nM | 300 nM | 400 nM |
| O=C(/C=C/c1cccc(-c2nc3ccccc3n2CCN2CCCCC2)c1)NO | 40 nM | 100 nM | 1200 nM | 300 nM | 600 nM |
| CC(C)n1c(-c2cccc(/C=C/C(=O)NO)c2)nc2ccccc21 | 100 nM | 40 nM | 5000 nM | 1000 nM | 2500 nM |
| CCN1CCC[C@@H](n2c(-c3cccc(/C=C/C(=O)NO)c3)nc(C)c2-c2ccccc2)C1 | 79 nM | 50 nM | 300 nM | 40 nM | 80 nM |
| CN1CCC[C@H](n2c(-c3cccc(/C=C/C(=O)NO)c3)nc3ccccc32)C1 | 50 nM | 160 nM | 1200 nM | 160 nM | 300 nM |
| CCN1CCC[C@@H](n2c(-c3cccc(/C=C/C(=O)NO)c3)nc(Cc3ccccc3)c2C)C1 | 100 nM | 50 nM | 100 nM | 30 nM | 40 nM |
| Cc1nc(-c2cccc(/C=C/C(=O)NO)c2)n([C@@H]2CCCN(C(C)C)C2)c1-c1ccccc1 | 100 nM | 40 nM | 400 nM | 30 nM | 200 nM |
| Cc1nc(Cc2ccccc2)n(CCc2ccccc2)c1-c1cccc(/C=C/C(=O)NO)c1 | 63 nM | 63 nM |  |  |  |
| O=C(/C=C/c1cccc(-c2nc3ccccc3n2[C@@H]2CCCNC2)c1)NO | 79 nM | 120 nM | 1000 nM | 100 nM | 100 nM |
| O=C(/C=C/c1cccc(-c2nc3ccccc3n2-c2ccccc2)c1)NO |  | 50 nM | 16000 nM | 1600 nM | 4000 nM |
| CCN1CCCC(n2c(-c3cccc(/C=C/C(=O)NO)c3)nc3ccccc32)C1 (racemic) | 79 nM | 120 nM | 500 nM | 60 nM | 100 nM |
| Cc1c(-c2ccccc2)nc(-c2cccc(/C=C/C(=O)NO)c2)n1CCc1ccccc1 | 63 nM | 20 nM | 800 nM | 200 nM | 300 nM |

| SMILES | IC50 [1] | IC50 (Histone deacetylase 8) | EC50 (A549) | EC50 (HL-60) | EC50 (PC-3) |
| --- | --- | --- | --- | --- | --- |
| O=C(/C=C/c1cccc(-c2nc3ccccc3n2-c2ccc(Cl)cc2)c1)NO | 100 nM | 50 nM | 6300 nM | 800 nM | 2500 nM |
| Cc1nc(-c2cccc(/C=C/C(=O)NO)c2)n(CCN2CCOCC2)c1Cc1ccccc1 | 79 nM | 63 nM | 2500 nM | 200 nM | 600 nM |
| O=C(/C=C/c1cccc(-c2nc3ccccc3n2CCCc2ccccc2)c1)NO | 20 nM | 25 nM | 12000 nM | 1200 nM | 4000 nM |
| CCN1CCC[C@@H](n2c(-c3cccc(/C=C/C(=O)NO)c3)nc3ccccc32)C1 | 79 nM | 120 nM | 200 nM | 30 nM | 50 nM |
| Cc1nc(C)n(CCc2ccccc2)c1-c1cccc(/C=C/C(=O)NO)c1 | 120 nM | 100 nM |  |  |  |
| Cc1nc(-c2ccccc2)n(CCc2ccccc2)c1-c1cccc(/C=C/C(=O)NO)c1 | 79 nM | 50 nM |  |  |  |
| O=C(/C=C/c1cccc(-c2nc3ccccc3n2CCN2CCCC2)c1)NO |  | 63 nM | 3100 nM | 500 nM | 600 nM |
| Cc1nc(-c2cccc(/C=C/C(=O)NO)c2)n(CCc2ccccc2)c1C | 63 nM | 31 nM | 400 nM | 80 nM | 200 nM |
| C[C@H](c1ccccc1)n1c(-c2cccc(/C=C/C(=O)NO)c2)nc2ccccc21 | 40 nM | 20 nM | 16000 nM | 3100 nM | 10000 nM |
| CCN1CCC[C@@H](n2c(-c3cccc(/C=C/C(=O)NO)c3)nc(C)c2C)C1 | 120 nM | 100 nM | 300 nM | 40 nM | 80 nM |
| CCN1CCC[C@@H](n2c(-c3ccccc3)nc(C)c2-c2cccc(/C=C/C(=O)NO)c2)C1 | 630 nM | 400 nM |  |  |  |
| O=C(/C=C/c1cccc(-c2nc3ccccc3n2C2CCCCC2)c1)NO | 25 nM | 50 nM | 3100 nM | 500 nM | 1600 nM |
| O=C(/C=C/c1cccc(-c2nc3ccccc3n2[C@H]2CCCNC2)c1)NO | 25 nM | 120 nM | 2500 nM | 300 nM | 600 nM |
| Cc1c(Cc2ccccc2)nc(-c2cccc(/C=C/C(=O)NO)c2)n1[C@@H]1CCCN(C)C1 | 63 nM | 79 nM | 200 nM | 20 nM | 100 nM |
| Cn1c(-c2cccc(/C=C/C(=O)NO)c2)nc2ccccc21 | 79 nM | 100 nM | 12000 nM | 2000 nM | 7900 nM |
| CCN(CC)CCn1c(-c2cccc(/C=C/C(=O)NO)c2)nc2ccccc21 | 79 nM | 63 nM | 4000 nM | 800 nM | 1200 nM |
| Cc1nc(-c2cccc(/C=C/C(=O)NO)c2)n(CCc2ccccc2)c1Cc1ccccc1 | 50 nM | 20 nM | 300 nM | 50 nM | 200 nM |
| Cc1nc(-c2cccc(/C=C/C(=O)NO)c2)n(CCN2CCOCC2)c1C | 160 nM | 200 nM | > 50000 nM | 1600 nM | 5000 nM |
| CN(C)CCn1c(-c2cccc(/C=C/C(=O)NO)c2)nc2ccccc21 | 79 nM | 160 nM | 7900 nM | 1000 nM | 2500 nM |
